High-throughput results: PubChem, Sanford-Burnham Center for Chemical Genomics
Hits are enriched below; roughly 2.5% of the tested compounds scored in any of these assays.
SENP1 FRET inh: SENP1 (human) catalytic domain inhibition | Q9P0U3 | recombinant SENP1 catalytic domain, CyPet-SUMO1-YPet FRET cleavage | inhibition, % at 10 µM | hit rate 0.21% among 360,000 | AID 624204;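 active = inhibition at least 30% at 10 µM, raw YFP signal under a set limit, fluorescence ratio 0.5 to 1.5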;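 also: 0% = enzyme with DMSO and 100% = no enzyme wells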
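Compound: 10 µM single point, 0.5% DMSO; Test system: hSENP1 catalytic domain, recombinant; Timing: 50 min reaction at room temperature; Technique: FRET, CFP and YFP emission; Control set: no-enzyme wells low, DMSO-plus-enzyme wells high control.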
SENP8 block-1: blocks the human protease SENP8. Q96LD8. purified SENP8, Z-RLRGG-aminoluciferin cleavage, luminescence. inhibition, % at 10 µM. hit rate 1.2% among 330,000. AID 2540; in the data active = inhibition above about 50%
SENP8 block-2: inhibitors of human SENP8 protease; inhibition, % at 20 µM; hit rate 0.64% among 360,000; recombinant SENP8, Nedd8 substrate fluorescence; Q96LD8; in the data active = inhibition mostly above about 40%, no sharp cut-off; inactive = mostly below about 27%
SENP7 inh: SENP7 protease inhibition; Q9BQF6; recombinant SENP7, Z-RLRGG-aminoluciferin luminescence, 40 min; inhibition, % at 5 µM; hit rate 1.5% among 330,000;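 active = inhibition above about 50% at the single test dose, limit read from the data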;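 also: plate controls were DMSO with enzyme for no effect and no enzyme buffer wells for full effect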
SENP6 inh: blocks the human protease SENP6; Q9GZR1; Recombinant SENP6 catalytic domain, aminoluciferin luminescence; inhibition, % at 10 µM; hit rate 1.8% among 330,000;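 active = inhibition above about 50% at the single tested dose, limit read from the data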;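 also: plate controls were DMSO wells with enzyme for no effect and DMSO wells lacking enzyme for full effect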
Target sequence (Q9GZR1 628-1112 limits assumed): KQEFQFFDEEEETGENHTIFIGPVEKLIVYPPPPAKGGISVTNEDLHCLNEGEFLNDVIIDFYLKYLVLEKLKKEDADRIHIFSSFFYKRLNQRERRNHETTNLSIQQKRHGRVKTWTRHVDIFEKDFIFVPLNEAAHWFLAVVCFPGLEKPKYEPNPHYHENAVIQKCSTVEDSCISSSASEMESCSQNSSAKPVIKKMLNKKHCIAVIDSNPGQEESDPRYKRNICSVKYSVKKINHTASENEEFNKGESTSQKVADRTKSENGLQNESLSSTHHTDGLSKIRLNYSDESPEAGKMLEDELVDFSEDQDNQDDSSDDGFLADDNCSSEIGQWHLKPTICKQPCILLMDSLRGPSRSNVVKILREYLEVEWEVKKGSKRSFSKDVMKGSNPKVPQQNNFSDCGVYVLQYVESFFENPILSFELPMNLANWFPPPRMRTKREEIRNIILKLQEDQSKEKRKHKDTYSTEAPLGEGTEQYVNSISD
SENP1 conf: SENP1 (human) inhibition, single concentration confirmation; shares compounds with SENP1 FRET inh; recombinant SENP1, CyPet-SUMO1-YPet FRET cleavage; inhibition, % at 10 µM; hit rate 34% among 520; AID 651678; in the data active = inhibition mostly above about 35%, no sharp cut-off; inactive = mostly below about 32%;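 also: 0% = enzyme with DMSO and 100% = no enzyme control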
SENP1 kinetic: SENP1 (human) inhibition, kinetic confirmation | hit rate 26% among 520 | recombinant SENP1, CyPet-SUMO1-YPet FRET kinetic cleavage | AID 651690 | shares compounds with SENP1 FRET inh | inhibition, % at 10 µM; in the data active = inhibition mostly above about 32%, no sharp cut-off; inactive = mostly below about 29%;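 also: 0% = DMSO with enzyme and 100% = no enzyme substrate only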
The depositor's hits bear a star; x = no result given.

SMILES | SENP1 FRET inh | SENP8 block-1 | SENP8 block-2 | SENP7 inh | SENP6 inh | SENP1 conf | SENP1 kinetic
CC(C)C(=O)N(Cc1ccccc1)S(=O)(=O)c1ccc2c(c1)oc(=O)n2C | 42.7* | 4.5 | 7.1 | -5.7 | 10.8 | 16.4 | 13.2
N=c1occ(C(=O)c2cc(F)ccc2O)cc1C(=O)NC1CCCCC1 | 30.3* | 5.4 | -11.6 | 0.1 | -7.3 | 6.2 | 13.1
Cc1ccc(-c2nnc(-c3ccc4ccccc4c3)o2)cc1 | 0.8 | x | -366.9 | x | x | x | x
CCOC(=O)/C(C#N)=C/c1cc2ccccc2nc1N1CCOCC1 | 67.1* | 4.6 | 6.9 | -0.1 | -0.9 | 35.2 | 20.2
CC1CC(C)CN(CCCNS(=O)(=O)c2ccc3c(c2)oc(=O)n3C)C1 (stereo not given) | 33.0* | 0.5 | 2.0 | 2.0 | -2.3 | 8.1 | 6.3
c1cc(Nc2cccc3nccnc23)c2nccnc2c1 | 51.6* | -38.3 | 36.1 | -17.3 | -45.0 | 61.0* | 41.3*
CCCCNc1c(-c2cccnc2)nc2nc(C)cc(C)n12 | 35.8* | x | -25.6 | x | x | 19.4 | 14.8
O=[N+]([O-])c1cccc(/C=C/c2nc(C=Nc3ccccc3)c(O)o2)c1 | 32.9* | -3.2 | 4.0 | -7.5 | -1.6 | 17.1 | 18.4
O=C(NCc1ccc2c(c1)OCO2)c1nc(Cn2cc(Br)cn2)no1 | -1.3 | -5.9 | 2.6 | 3.8 | -0.1 | x | x
Cc1nc2c(OCCOc3ccc(F)cc3)cccn2c1N(C)C(=O)CCC1CCCC1 | -4.4 | x | 9.5 | x | x | x | x
Cc1cc(C(=O)NNC(=O)c2ccccc2F)c2ccccc2n1 | 2.8 | 7.5 | 12.4 | -1.8 | 12.8 | x | x
Cc1cccc(C)c1NC(=O)C(C)n1c(-c2ccc(=O)[nH]c2)nc2ccccc21 (stereo not given) | 39.7* | x | -30.9 | x | x | 37.1 | 25.4
COCCN1C(=O)Cc2c1nc(N)c1c(N)nc(N3CCN(c4ccc(F)cc4)CC3)c(C#N)c21 | -23.1 | -2.6 | -453.1 | 12.0 | -2.2 | x | x
Cc1ccccc1C=O | -1.6 | 10.0 | 5.4 | -1.8 | -8.6 | x | x
O=[N+]([O-])c1ccc(C=NNc2ccc(S(=O)(=O)O)cc2)cc1 | 73.3* | x | 25.9 | x | x | 28.6 | 16.4
COc1cc(/C=C/C(=O)OCC(=O)Nc2ccc(C)cc2[N+](=O)[O-])ccc1O | 38.5* | 3.1 | 14.1 | -1.9 | -4.8 | 1.2 | 6.6
Cc1ccc(F)cc1N=Cc1c(O)c2ccccc2oc1=O | -3.8 | -5.8 | -84.6 | -10.9 | -4.6 | x | x
CC(=O)Nc1ccc2nc(-c3ccccc3)cn2c1 | 4.1 | 9.6 | -386.0 | 1.2 | 1.0 | x | x
COc1cc(O)c(C=Nc2ccccc2NS(=O)(=O)c2ccc(C)cc2)c(OC)c1 | 51.1* | x | 12.5 | x | x | 74.0* | 67.2*
CC(C)CCOc1ccc(C(=O)NCC(c2ccco2)N(C)C)cc1 (stereo not given) | -8.0 | 0.3 | -8.2 | 6.0 | 10.5 | x | x
Cc1sc2ncn(CC(=O)NCCCC(=O)Nc3ccc(C(C)C)cc3)c(=O)c2c1C | 2.9 | -1.7 | 10.1 | 5.2 | -22.2 | x | x
O=C(Oc1ccc(Cl)c2cccnc12)C12CC3CC(CC(C3)C1)C2 | -0.4 | -9.6 | 27.7 | 1.1 | 0.1 | x | x
Cn1c(=O)oc2cc(S(=O)(=O)N3CCN(c4ccc(F)cc4)CC3)ccc21 | 36.6* | -9.7 | 14.1 | -8.8 | -0.8 | 5.9 | 2.8
Cc1nc(-c2cccc(NC(=O)c3cc4cc(Br)ccc4oc3=O)c2)cs1 | 37.8* | 8.9 | 16.2 | 4.3 | -0.2 | -8.9 | -5.7
COC(=O)c1ccc(COC(=O)CNC(=O)c2cccs2)cc1 | -0.5 | -6.1 | 12.3 | -0.2 | 1.7 | x | x
Cc1ccc(C)c(NC(=O)COC(=O)c2ccc3ccccc3n2)c1 | 38.4* | -21.0 | -5.7 | -12.3 | -6.3 | 21.9 | 18.4
CCC(=NN=C(CC)c1ccccc1O)c1ccccc1O | 46.6* | x | 24.0 | x | x | 130.1* | 73.4*
COC(=O)c1c(NC(=O)c2ccccc2)sc(C(=O)c2ccccc2)c1C | 42.6* | -2.4 | 20.5 | 2.9 | 1.3 | 23.5* | 34.2*
Cc1cc(C)n2c(NC3CCCC3)c(-c3cccnc3)nc2n1 | 32.4* | x | -27.9 | x | x | 20.3 | 9.5
